Reference: ChEMBL document CHEMBL1145833, “Studies on the synthesis and biological properties of non-carrier-added [(125)I and (131)I]-labeled arylalkylidenebisphosphonates: potent bone-seekers for diagnosis and therapy of malignant osseous lesions” (J Med Chem, 2003)

Experiments:
Conditions in all cases: in vivo
Mus musculus [1] = species on record: Mus musculus; assay: Distribution of compound in liver tissue of mice after 5 hr injection time was determined; assay type: ADME, organism-based
In short: (§1)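 Healthy athymic nude mice (balb/c nu/nu, 20–25 g, both sexes) received 50–400 KBq radioiodinated bisphosphonate in 100 µL phosphate buffer pH 6–7 by tail-vein injection. Three animals were sacrificed per time point. Tissues were excised, weighed and gamma-counted. Values are % injected dose per gram tissue, mean ± 1 SD, n = 3.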

Mus musculus [2] = species on record: Mus musculus; assay: Distribution of compound in lungs tissue of mice after 0.5 h injection time was determined; assay type: ADME, organism-based, Lung; in short: as §1
Mus musculus [3] = species on record: Mus musculus; assay: Distribution of compound in lungs tissue of mice after 2 hr injection time was determined; assay type: ADME, organism-based, Lung; in short: as §1
Mus musculus [4] = species on record: Mus musculus; assay: Distribution of compound in lungs tissue of mice after 24 hr injection time was determined; assay type: ADME, organism-based, Lung; in short: as §1
Mus musculus [5] = species on record: Mus musculus; assay: Distribution of compound in lungs tissue of mice after 5 hr injection time was determined; assay type: ADME, organism-based, Lung; in short: as §1
Mus musculus [6] = species on record: Mus musculus; assay: Distribution of compound in skull tissue of mice after 0.5 hr injection time was determined; assay type: ADME, organism-based; in short: as §1
Mus musculus [7] = species on record: Mus musculus; assay: Distribution of compound in skull tissue of mice after 2 hr injection time was determined; assay type: ADME, organism-based; in short: as §1
Mus musculus [8] = species on record: Mus musculus; assay: Distribution of compound in skull tissue of mice after 24 hr injection time was determined; assay type: ADME, organism-based; in short: as §1
Mus musculus [9] = species on record: Mus musculus; assay: Distribution of compound in skull tissue of mice after 5 h injection time was determined; assay type: ADME, organism-based; in short: as §1
Mus musculus [10] = species on record: Mus musculus; assay: Distribution of compound in spleen tissue of mice after 0.5 hr injection time was determined; assay type: ADME, organism-based; in short: as §1
Mus musculus [11] = species on record: Mus musculus; assay: Distribution of compound in kidneys tissue of mice after 0.5 hr injection time was determined; assay type: ADME, organism-based, Kidney; in short: as §1
Mus musculus [12] = species on record: Mus musculus; assay: Distribution of compound in kidneys tissue of mice after 2 hr injection time was determined; assay type: ADME, organism-based, Kidney; in short: as §1
Mus musculus [13] = species on record: Mus musculus; assay: Distribution of compound in kidneys tissue of mice after 24 hr injection time was determined; assay type: ADME, organism-based, Kidney; in short: as §1
Mus musculus [14] = species on record: Mus musculus; assay: Distribution of compound in kidneys tissue of mice after 5 hr injection time was determined; assay type: ADME, organism-based, Kidney; in short: as §1
Mus musculus [15] = species on record: Mus musculus; assay: Distribution of compound in liver tissue of mice after 0.5 hr injection time was determined; assay type: ADME, organism-based; in short: as §1
Mus musculus [16] = species on record: Mus musculus; assay: Distribution of compound in liver tissue of mice after 24 hr injection time was determined; assay type: ADME, organism-based; in short: as §1
Mus musculus [17] = species on record: Mus musculus; assay: Distribution of compound in heart tissue of mice after 2 hr injection time was determined; assay type: ADME, organism-based; in short: as §1
Mus musculus [18] = species on record: Mus musculus; assay: Distribution of compound in heart tissue of mice after 24 hr injection time was determined; assay type: ADME, organism-based; in short: as §1
Mus musculus [19] = species on record: Mus musculus; assay: Distribution of compound in heart tissue of mice after 5 hr injection time was determined; assay type: ADME, organism-based; in short: as §1
Mus musculus [20] = species on record: Mus musculus; assay: Distribution of compound in intestine tissue of mice after 0.5 hr injection time was determined; assay type: ADME, organism-based; in short: as §1
Mus musculus [21] = species on record: Mus musculus; assay: Distribution of compound in intestine tissue of mice after 2 hr injection time was determined; assay type: ADME, organism-based; in short: as §1
Mus musculus [22] = species on record: Mus musculus; assay: Distribution of compound in intestine tissue of mice after 24 hr injection time was determined; assay type: ADME, organism-based; in short: as §1
Mus musculus [23] = species on record: Mus musculus; assay: Distribution of compound in intestine tissue of mice after 5 hr injection time was determined; assay type: ADME, organism-based; in short: as §1
Mus musculus [24] = species on record: Mus musculus; assay: Distribution of compound in spleen tissue of mice after 2 hr injection time was determined; assay type: ADME, organism-based; in short: as §1
Mus musculus [25] = species on record: Mus musculus; assay: Distribution of compound in spleen tissue of mice after 24 hr injection time was determined; assay type: ADME, organism-based; in short: as §1
Mus musculus [26] = species on record: Mus musculus; assay: Distribution of compound in spleen tissue of mice after 5 h injection time was determined; assay type: ADME, organism-based; in short: as §1
Mus musculus [27] = species on record: Mus musculus; assay: Distribution of compound in stomach tissue of mice after 0.5 hr injection time was determined; assay type: ADME, organism-based; in short: as §1
Mus musculus [28] = species on record: Mus musculus; assay: Distribution of compound in stomach tissue of mice after 2 hr injection time was determined; assay type: ADME, organism-based; in short: as §1
Mus musculus [29] = species on record: Mus musculus; assay: Distribution of compound in stomach tissue of mice after 24 hr injection time was determined; assay type: ADME, organism-based; in short: as §1
Mus musculus [30] = species on record: Mus musculus; assay: Distribution of compound in stomach tissue of mice after 5 hr injection time was determined; assay type: ADME, organism-based; in short: as §1
Mus musculus [31] = species on record: Mus musculus; assay: Distribution of compound in thyroid tissue of mice after 0.5 hr injection time was determined; assay type: ADME, organism-based, Thyroid gland
In short: (§2)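 Healthy athymic nude balb/c nu/nu mice (20–25 g) received 50–400 KBq radioiodinated bisphosphonate in 100 μL phosphate buffer, pH 6–7, by tail-vein injection. Three animals were sacrificed per time point. Thyroid-containing tissue was excised, weighed and gamma-counted. Values are % of injected dose, mean ± 1 SD of three mice.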

Mus musculus [32] = species on record: Mus musculus; assay: Distribution of compound in thyroid tissue of mice after 2 hr injection time was determined; assay type: ADME, organism-based, Thyroid gland; in short: as §2
Mus musculus [33] = species on record: Mus musculus; assay: Distribution of compound in thyroid tissue of mice after 24 h injection time was determined; assay type: ADME, organism-based, Thyroid gland; in short: as §2
Mus musculus [34] = species on record: Mus musculus; assay: Distribution of compound in thyroid tissue of mice after 5 h injection time was determined; assay type: ADME, organism-based, Thyroid gland; in short: as §2
Mus musculus [35] = species on record: Mus musculus; assay: Distribution of compound in blood tissue of mice after 0.5 hr injection time was determined; assay type: ADME, organism-based; in short: as §1
Mus musculus [36] = species on record: Mus musculus; assay: Distribution of compound in blood tissue of mice after 2 hr injection time was determined; assay type: ADME, organism-based; in short: as §1
Mus musculus [37] = species on record: Mus musculus; assay: Distribution of compound in blood tissue of mice after 24 hr injection time was determined; assay type: ADME, organism-based; in short: as §1
Mus musculus [38] = species on record: Mus musculus; assay: Distribution of compound in blood tissue of mice after 5 h injection time was determined; assay type: ADME, organism-based; in short: as §1
Mus musculus [39] = species on record: Mus musculus; assay: Distribution of compound in femur tissue of mice after 0.5 hr injection time was determined; assay type: ADME, organism-based; in short: as §1
Mus musculus [40] = species on record: Mus musculus; assay: Distribution of compound in femur tissue of mice after 2 hr injection time was determined; assay type: ADME, organism-based; in short: as §1
Mus musculus [41] = species on record: Mus musculus; assay: Distribution of compound in femur tissue of mice after 24 hr injection time was determined; assay type: ADME, organism-based; in short: as §1
Mus musculus [42] = species on record: Mus musculus; assay: Distribution of compound in femur tissue of mice after 5 hr injection time was determined; assay type: ADME, organism-based; in short: as §1
Mus musculus [43] = species on record: Mus musculus; assay: Distribution of compound in heart tissue of mice after 0.5 hr injection time was determined; assay type: ADME, organism-based; in short: as §1
Mus musculus [44] = species on record: Mus musculus; assay: Distribution of compound in liver tissue of mice after 2 h injection time was determined; assay type: ADME, organism-based; in short: as §1

**Q.** How did the Injected (Mus musculus [1]) turn out when `O=P(O)(O)C(Cc1cccc(I)c1)P(=O)(O)O` was run?
**A.** 0.94%

**Q.** What about the Injected (Mus musculus [2]) of the same molecule?
**A.** 1%

**Q.** And the Injected (Mus musculus [3])?
**A.** 0.35%

**Q.** And the Injected (Mus musculus [4])?
**A.** 0.06%

**Q.** What about the Injected (Mus musculus [5]) of the same molecule?
**A.** 0.1%

**Q.** And the Injected (Mus musculus [6])?
**A.** 10.28%

**Q.** And the Injected (Mus musculus [7])?
**A.** 7.64%

**Q.** What about the Injected (Mus musculus [8]) of the same molecule?
**A.** 7.13%

**Q.** What about the Injected (Mus musculus [9]) of the same molecule?
**A.** 6.16%

**Q.** And the Injected (Mus musculus [10])?
**A.** 0.35%

**Q.** And the Injected (Mus musculus [11])?
**A.** 8.23%

**Q.** And the Injected (Mus musculus [12])?
**A.** 3.68%

**Q.** And the Injected (Mus musculus [13])?
**A.** 1.06%

**Q.** What about the Injected (Mus musculus [14]) of the same molecule?
**A.** 2.26%

**Q.** What about the Injected (Mus musculus [15]) of the same molecule?
**A.** 2.98%

**Q.** And the Injected (Mus musculus [16])?
**A.** 0.23%

**Q.** And the Injected (Mus musculus [17])?
**A.** 0.26%

**Q.** What about the Injected (Mus musculus [18]) of the same molecule?
**A.** 0.04%

**Q.** What about the Injected (Mus musculus [19]) of the same molecule?
**A.** 0.07%

**Q.** And the Injected (Mus musculus [20])?
**A.** 0.37%

**Q.** And the Injected (Mus musculus [21])?
**A.** 0.28%

**Q.** And the Injected (Mus musculus [22])?
**A.** 0.28%

**Q.** And the Injected (Mus musculus [23])?
**A.** 0.24%

**Q.** What about the Injected (Mus musculus [24]) of the same molecule?
**A.** 0.26%

**Q.** What about the Injected (Mus musculus [25]) of the same molecule?
**A.** 0.1%

**Q.** And the Injected (Mus musculus [26])?
**A.** 0.12%

**Q.** And the Injected (Mus musculus [27])?
**A.** 1.14%

**Q.** And the Injected (Mus musculus [28])?
**A.** 1.12%

**Q.** What about the Injected (Mus musculus [29]) of the same molecule?
**A.** 0.05%

**Q.** What about the Injected (Mus musculus [30]) of the same molecule?
**A.** 0.23%

**Q.** And the Injected (Mus musculus [31])?
**A.** 0.21%

**Q.** What about the Injected (Mus musculus [32]) of the same molecule?
**A.** 0.14%

**Q.** What about the Injected (Mus musculus [33]) of the same molecule?
**A.** 0.02%

**Q.** And the Injected (Mus musculus [34])?
**A.** 0.06%

**Q.** What about the Injected (Mus musculus [35]) of the same molecule?
**A.** 2.22%

**Q.** What about the Injected (Mus musculus [36]) of the same molecule?
**A.** 0.31%

**Q.** And the Injected (Mus musculus [37])?
**A.** 0.03%

**Q.** What about the Injected (Mus musculus [38]) of the same molecule?
**A.** 0.11%

**Q.** And the Injected (Mus musculus [39])?
**A.** 18.8%

**Q.** And the Injected (Mus musculus [40])?
**A.** 21.16%

**Q.** And the Injected (Mus musculus [41])?
**A.** 15.25%

**Q.** And the Injected (Mus musculus [42])?
**A.** 10%

**Q.** And the Injected (Mus musculus [43])?
**A.** 0.9%

**Q.** What about the Injected (Mus musculus [44]) of the same molecule?
**A.** 2.14%

**Q.** Which results are given for `O=P(O)(O)C(NCCc1cccc(I)c1)P(=O)(O)O`?
**A.** Injected (Mus musculus [4]): 0.67%; Injected (Mus musculus [8]): 0.91%; Injected (Mus musculus [13]): 0.4%; Injected (Mus musculus [16]): 5.57%; Injected (Mus musculus [18]): 0.19%; Injected (Mus musculus [22]): 0.1%; Injected (Mus musculus [25]): 2.49%; Injected (Mus musculus [29]): 0.07%; Injected (Mus musculus [33]): 0.02%; Injected (Mus musculus [37]): 0.18%; Injected (Mus musculus [41]): 1.39%
